Results on two molecules are retold here after publication PMC4529374 (Pharmaceutical research, 2015).

The subject of one data set is HIV-1. Conditions: read-out: EC50 of CSIC; cited from earlier work.
The nature of data set [1]: CSIC solubility in water and solubilizer solutions. It counts as physicochemical. The settings on record: water. In short, it runs like this:
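Excess CSIC was rotated at moderate speed in the solubilizer solutions at ambient temperature for 120 h. The mixture was filtered through a 0.2 µm membrane, and the filtrate was assayed by HPLC. HPLC conditions: Gemini C18 column, isocratic acetonitrile-0.075% (v/v) TFA (40:60) at 1.2 ml/min, UV detection at 302 nm, room temperature, total peak area against a linear least-squares calibration. LOQ was 0.5 µg/ml.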

Data set [2] in a line: In vitro cytotoxicity, MTT assay. It is filed as cell-based. The settings on record: human, HEC-1A cells. Put shortly:
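HEC-1A cells were grown in McCoy's 5A with 10% FBS and penicillin/streptomycin at 37°C, 5% CO2, then seeded at 1×10⁴ cells/well. After 24 h, free drug (5 ng/ml–50 µg/ml) or film at the equivalent dose, or placebo film, was added for 24 h. MTT (5 mg/ml stock) was added in fresh medium for 3 h at 37°C. Formazan was dissolved in DMSO and absorbance read at 595 nm.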
Background: Tetrazolium dyes change colour on reduction, which living cells bring about.

Data set [3] in a line: EFdA/CSIC stability in the film polymer solution. The settings on record: 25°C/65% R.H. and 40°C/75% R.H., 4 weeks. It counts as physicochemical. In short, it runs like this: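 Drug-loaded aqueous PVA (7%, w/w) film-casting solution, about 0.5 ml per vial, was sealed against evaporation and light. EFdA: Zorbax C18, 0.4% phosphoric acid/methanol gradient, 0.8 ml/min, UV 260 nm. CSIC: Gemini C18, acetonitrile-0.075% TFA (40:60), 1.2 ml/min, UV 302 nm.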

By EC50 is commonly meant the midpoint of the concentration-response curve. What is called solubility is the dissolved amount per volume that the medium holds. Read a high solubility as much dissolved substance. One may read the CC50 as the concentration at which the toxic effect on the cells reaches its halfway point.

Values after ≈ are worked out from the molar mass of the structure shown. Where only a bound is given, the exact number is not on record here.

Consider `NC(=O)c1[nH]c2ccc(Cl)cc2c1S(=O)(=O)c1ccccc1` [CSIC, 5-chloro-3-phenylsulfonylindole-2-carboxamide], for which the concentration for a half-maximal effect (EC50) in the data set on HIV-1 is 1.2 nM. Besides, in data set [1], the solubility was less than 0.5 µg/mL. Half-maximal cytotoxicity in data set [2] (CC50 at 24 h) was put at 11.4 ± 2.8 µg/mL (≈ 34.1 µM). Besides, the “loss of drug content in film polymer solution” value in data set [3] was “No loss of drug content”.

As to `C#C[C@]1(CO)O[C@@H](n2cnc3c(N)nc(F)nc32)C[C@@H]1O` [EFdA, 4’-ethynyl-2-fluoro-2’-deoxyadenosine], the CC50 at 24 h in data set [2] is greater than 50 µg/mL. In addition, in data set [3], the “loss of drug content in film polymer solution” value is “No loss of drug content”.
